Results on 4 compounds are retold here after ChEMBL document CHEMBL1138492, “Conformationally constrained analogues of diacylglycerol (DAG). 31. Modulation of the biological properties of diacylgycerol lactones (DAG-lactones) containing rigid-rod acyl groups separated from the core lactone by spacer units of different lengths” (J Med Chem, 2009).

The target in data set [1] is T1, Protein kinase C delta type (Homo sapiens, UniProt Q05655). Nature of the data set: Displacement of [3H]PDBu form human PKCdelta in presence of plasma membrane lipid mimetic mixture. The gist of the method:
(§1)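 [3H]PDBu competition on individual recombinant human PKC isozymes in 100 μg/mL total lipid mimicking the plasma-membrane inner leaflet (PC/PE/PS/PI/cholesterol 12:35:22:9:21); ID50 fitted to a sigmoidal competition curve, Ki = ID50/(1 + L/Kd); three independent determinations, mean ± SEM.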
Target sequence in this assay (Q05655 whole entry): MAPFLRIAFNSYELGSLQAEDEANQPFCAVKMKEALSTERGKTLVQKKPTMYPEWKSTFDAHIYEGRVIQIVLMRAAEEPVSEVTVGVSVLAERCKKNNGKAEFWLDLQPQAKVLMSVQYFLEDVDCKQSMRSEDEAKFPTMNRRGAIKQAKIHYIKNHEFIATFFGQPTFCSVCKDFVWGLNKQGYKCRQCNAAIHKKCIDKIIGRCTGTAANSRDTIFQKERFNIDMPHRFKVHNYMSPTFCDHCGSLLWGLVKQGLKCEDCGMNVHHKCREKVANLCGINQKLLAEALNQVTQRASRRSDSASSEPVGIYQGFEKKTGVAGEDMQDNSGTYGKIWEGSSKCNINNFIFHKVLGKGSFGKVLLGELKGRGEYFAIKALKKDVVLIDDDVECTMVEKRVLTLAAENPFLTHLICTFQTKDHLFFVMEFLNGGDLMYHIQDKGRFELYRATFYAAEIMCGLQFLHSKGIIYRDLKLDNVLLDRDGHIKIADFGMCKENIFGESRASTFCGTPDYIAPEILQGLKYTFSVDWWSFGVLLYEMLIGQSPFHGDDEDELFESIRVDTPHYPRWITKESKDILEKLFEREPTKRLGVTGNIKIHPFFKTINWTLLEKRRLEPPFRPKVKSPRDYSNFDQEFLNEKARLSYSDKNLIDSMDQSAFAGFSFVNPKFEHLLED

The target in data set [2] is T2, Protein kinase C epsilon type (Homo sapiens, UniProt Q02156).
T2 sequence (Q02156 whole entry): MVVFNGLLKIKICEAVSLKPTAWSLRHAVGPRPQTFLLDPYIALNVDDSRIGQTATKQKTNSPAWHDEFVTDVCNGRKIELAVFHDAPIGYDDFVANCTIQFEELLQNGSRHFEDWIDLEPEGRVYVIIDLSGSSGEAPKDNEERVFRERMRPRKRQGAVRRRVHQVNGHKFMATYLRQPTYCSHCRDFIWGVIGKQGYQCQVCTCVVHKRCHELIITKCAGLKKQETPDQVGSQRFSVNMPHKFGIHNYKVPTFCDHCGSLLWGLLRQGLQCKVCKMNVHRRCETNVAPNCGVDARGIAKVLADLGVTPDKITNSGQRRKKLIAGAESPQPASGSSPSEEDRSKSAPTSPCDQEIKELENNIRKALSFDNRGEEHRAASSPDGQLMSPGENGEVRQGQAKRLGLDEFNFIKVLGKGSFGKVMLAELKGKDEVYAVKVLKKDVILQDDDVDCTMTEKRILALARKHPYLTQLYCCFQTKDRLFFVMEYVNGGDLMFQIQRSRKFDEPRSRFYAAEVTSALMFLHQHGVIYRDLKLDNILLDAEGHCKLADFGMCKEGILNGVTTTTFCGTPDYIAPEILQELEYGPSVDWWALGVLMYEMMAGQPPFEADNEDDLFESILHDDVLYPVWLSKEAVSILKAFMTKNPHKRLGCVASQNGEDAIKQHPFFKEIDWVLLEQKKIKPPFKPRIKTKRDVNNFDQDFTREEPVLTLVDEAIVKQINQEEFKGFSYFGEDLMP
As to the kind of experiment: Displacement of [3H]PDBu form human PKCepsilon in presence of plasma membrane lipid mimetic mixture. The gist of the method: as §1

Data set [3] deals with T3, Protein kinase C alpha type (Homo sapiens, UniProt P17252). Nature of the data set: Activation of GFP-tagged PKCalpha expressed in CHO cells assessed as isozyme translocation from cytosol to plasma membrane at 10 uM by confocal microscopy. The format is cell-based. In a few lines:
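GFP-PKCα transiently transfected (Lipofectamine) into CHO cells grown in F12-K with 10% FBS; cells given 10 μM compound and redistribution followed over time by confocal microscopy (488 nm argon excitation), images every 30 s; kinetics of plasma-membrane translocation scored from four independent experiments.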

For data set [4], the target named is T1, Protein kinase C delta type. Nature of the data set: Activation of GFP-tagged PKCdelta expressed in CHO cells assessed as isozyme translocation from cytosol to internal membrane at 10 uM by confocal microscopy. It counts as cell-based. The gist of the method: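 CHO cells in F12-K/10% FBS transiently transfected with GFP-PKCδ, exposed to 10 μM compound; confocal imaging at 488 nm every 30 s after addition; relative localization to plasma, nuclear and internal membranes scored semi-quantitatively (+ marks) over three independent experiments.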
Target sequence in this assay (Q05655 whole entry, looked up): as the sequence (Q05655 whole entry) above

A short description of data set [5]: Membrane binding affinity to synthetic dimyristoylphosphatidylcholine/polydiacetylene vesicles assessed as increase in fluorescence chromatic response by fluorescence spectroscopy. It counts as physicochemical. The gist of the method: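 DMPC/10,12-tricosadiynoic acid vesicles polymerized at 254 nm for 30 s, used at 0.5 mM total lipid in 50 mM Tris, pH 8; compounds in DMSO mixed with vesicles before buffer addition; fluorescence read at 485/555 nm excitation/emission, expressed as % of fully transformed red vesicles over a dose range.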

For data set [6], the target named is T3, Protein kinase C alpha type. Nature of the data set: Displacement of [3H]PDBu form human PKCalpha in presence of phosphatidylserine. The gist of the method:
(§2)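 Recombinant human PKC isozyme, single isozyme per assay, with 100 μg/mL phosphatidylserine; competition of unlabeled ligand against [20-3H]PDBu binding; ID50 from least-squares sigmoidal fit, converted to Ki = ID50/(1 + L/Kd), L being free [3H]PDBu at ID50; mean ± SEM of three independent experiments.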

In data set [7] the target is T4, Protein kinase C beta type (Homo sapiens, UniProt P05771). Nature of the data set: Displacement of [3H]PDBu form human PKCbeta in presence of phosphatidylserine. In a few lines: as §2
T4 sequence (P05771 whole entry): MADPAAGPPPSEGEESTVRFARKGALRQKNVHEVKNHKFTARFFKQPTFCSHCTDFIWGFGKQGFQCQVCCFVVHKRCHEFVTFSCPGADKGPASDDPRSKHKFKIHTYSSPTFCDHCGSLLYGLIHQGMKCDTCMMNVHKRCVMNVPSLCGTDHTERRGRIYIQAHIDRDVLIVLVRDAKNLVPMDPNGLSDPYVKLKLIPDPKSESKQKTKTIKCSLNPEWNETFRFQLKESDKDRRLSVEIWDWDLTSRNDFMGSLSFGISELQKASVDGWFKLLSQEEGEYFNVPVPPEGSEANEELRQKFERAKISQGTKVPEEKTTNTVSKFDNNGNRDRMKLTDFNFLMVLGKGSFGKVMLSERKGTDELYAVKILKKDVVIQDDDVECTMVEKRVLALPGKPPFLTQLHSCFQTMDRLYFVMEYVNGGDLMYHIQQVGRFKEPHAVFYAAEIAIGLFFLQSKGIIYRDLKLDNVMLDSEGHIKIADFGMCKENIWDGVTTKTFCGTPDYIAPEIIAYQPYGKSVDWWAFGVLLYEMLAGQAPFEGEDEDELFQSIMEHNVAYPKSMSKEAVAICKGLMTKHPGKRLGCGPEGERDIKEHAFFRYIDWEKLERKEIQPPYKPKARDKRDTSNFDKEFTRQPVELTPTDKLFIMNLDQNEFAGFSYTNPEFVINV
Background: Displacement assays read how much labelled ligand stays bound in the presence of the test substance.

Data set [8] concerns the target T5, Protein kinase C gamma type (Homo sapiens, UniProt P05129). As to the kind of experiment: Displacement of [3H]PDBu form human PKCgamma in presence of phosphatidylserine. The gist of the method: as §2
The target in data set [9] is T1, Protein kinase C delta type. Nature of the data set: Displacement of [3H]PDBu form human PKCdelta in presence of phosphatidylserine. In a few lines:
as §2
Target sequence in this assay (Q05655 whole entry): as the sequence (Q05655 whole entry) above

Data set [10] deals with T2, Protein kinase C epsilon type. Nature of the data set: Displacement of [3H]PDBu form human PKCepsilon in presence of phosphatidylserine. The gist of the method: as §2
Data set [11] deals with T3, Protein kinase C alpha type. As to the kind of experiment: Displacement of [3H]PDBu form human PKCalpha in presence of plasma membrane lipid mimetic mixture. The gist of the method: as §1
In data set [12] the target is T4, Protein kinase C beta type. As to the kind of experiment: Displacement of [3H]PDBu form human PKCbeta in presence of plasma membrane lipid mimetic mixture. The gist of the method: as §1
Data set [13] addresses T5, Protein kinase C gamma type. As to the kind of experiment: Displacement of [3H]PDBu form human PKCgamma in presence of plasma membrane lipid mimetic mixture. The gist of the method: as §1
The next data set relates to LNCaP. As to the kind of experiment: Induction of apoptosis in human LNCAP cells after 48 hrs by flow cytometry relative to PMA. It counts as functional, cell-based. In a few lines:
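LNCaP cells in RPMI-1640/10% FBS, plated at ~60% confluency, treated with a concentration series for 48 h alongside 1 μM PMA; stained with YO-PRO-1 (1 μM final, 20 min, 4 °C, dark) then 7-AAD (5 μg/mL final, 10 min) and analyzed by flow cytometry; YO-PRO-1-positive cells taken as apoptotic, % of total; three experiments.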
(Flow cytometry measures light scatter and fluorescence of single cells or particles in a stream.)

Calls of active or inactive are those of the source. The rule behind the calls is not given here.

One may read the Ki as a dissociation constant, usually derived from enzyme kinetics or from competition with a known ligand. On to `CC(C)=C1CC(CO)(COC(=O)CCOc2ccc(C#Cc3ccc(C)cc3)cc2)OC1=O` (stereo unspecified), for which the Ki in [1] was 31.3 nM; in [2] it was 78.7 nM; in [6] it was 20.8 nM; in data set [7], 57 nM; in [8] it was 35 nM; in data set [9], 35.8 nM. Further, the Ki in data set [10] worked out at 153 nM; in [11] it was 143 nM; in data set [12] it was 66 nM; in [13], 78 nM. Further, the outcome in data set [3] and in data set [4] was Active. For the same compound, the result in data set [5] was Active.

Regarding `CC(C)=C1CC(CO)(COC(=O)c2ccc(C#Cc3ccc(C)cc3)cc2)OC1=O` (stereo unspecified), the Ki in [1] stood at 2.74 nM; in [2] it was 8.3 nM; in data set [6] it was 6 nM; in [7], 4.1 nM; in data set [8] it was 6.2 nM; in data set [9], 5.4 nM. Also, the Ki was 10 nM in data set [10], 15.8 nM in [11], 12.6 nM in [12] and 15.7 nM in data set [13]. Besides, the outcome in data set [3] was Active. In addition, the result in [5] was Active.

Regarding `CC(C)=C1CC(CO)(COC(=O)CCCOc2ccc(C#Cc3ccc(C)cc3)cc2)OC1=O` (stereo unspecified), the Ki in data set [1] amounted to 11.6 nM; in data set [2] it was 31.9 nM; in data set [6] it was 19.5 nM; in data set [7], 15.2 nM; in data set [8] it was 12.3 nM; in data set [9] it was 11.9 nM. Also, the Ki amounted to 37.9 nM in [10], 76 nM in data set [11], 43.8 nM in data set [12] and 31.7 nM in data set [13]. For the same compound, the result in data set [3] was Active. For the same compound, the outcome in data set [5] was Active.

Take `CC(C)=C1CC(CO)(COC(=O)COc2ccc(C#Cc3ccc(C)cc3)cc2)OC1=O` (stereo unspecified): the Ki in data set [1] turned out to be 47.7 nM; in [2] it was 147 nM; in data set [6] it was 38 nM; in data set [7] it was 76 nM; in [8] it was 50.8 nM; in data set [9], 46.4 nM. The Ki came to 268 nM in data set [10], 165 nM in data set [11], 100 nM in data set [12] and 140 nM in [13]. The outcome (with LNCaP; in [3]; in data set [4]) was Active. Also, in [5], the result was Active.
